According to ChEMBL document CHEMBL3286255, “Rational design and synthesis of novel thiazolidin-4-ones as non-nucleoside HIV-1 reverse transcriptase inhibitors” (Bioorg Med Chem, 2014):

Legend:
[1] = tested on: Human immunodeficiency virus; test: Inhibition of HIV reverse transcriptase at 100 ug/ml after 1 hr by ELISA relative to control
In short: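 Kit ELISA for HIV RT. Template/primer, biotin- and DIG-labelled dNTPs and RT enzyme in lysis buffer incubated 1 h at 37 °C. Product captured on streptavidin, detected with anti-DIG-peroxidase and ABTS substrate, and read at 405 nm. Percent inhibition calculated against a no-inhibitor sample.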

[2] = tested on: Human immunodeficiency virus 1; test: Antiviral activity against X4 tropic Human immunodeficiency virus 1 UG070 subtype D infected in human TZM-bl cells assessed as reduction in virus-induced cytopathic effect after 48 hrs by luminescence assay; assay type: functional, organism-based; conditions: Human immunodeficiency virus 1, UG070 subtype D, TZM-bl, 48 h; read-out: EC50
In short: (§1)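 TZM-bl cells (HeLa-derived; CD4, CXCR4, CCR5; LTR-driven luciferase) seeded 1×10^4/well, left overnight at 37 °C, 5% CO2, then infected with 400 TCID50 virus for 2 h. Serial compound dilutions added in duplicate, only at levels giving >50% viability. […] Mean of two independent assays; nevirapine as positive control.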

[3] = tested on: Human immunodeficiency virus 1; test: Antiviral activity against R5 tropic Human immunodeficiency virus 1 VB59 subtype C infected in human TZM-bl cells assessed as reduction in virus-induced cytopathic effect after 48 hrs by luminescence assay; assay type: functional, organism-based; conditions: Human immunodeficiency virus 1, VB59 subtype C, TZM-bl, 48 h; read-out: EC50; in short: as §1
[4] = Selectivity index, ratio of CC50 for human TZM-bl cells to EC50 for X4 tropic Human immunodeficiency virus 1 UG070 subtype D; assay type: toxicity, cell-based; conditions: read-out: Ratio CC50/EC50
[5] = Selectivity index, ratio of CC50 for human TZM-bl cells to EC50 for R5 tropic Human immunodeficiency virus 1 VB59 subtype C; assay type: toxicity, cell-based; conditions: read-out: Ratio CC50/EC50
[6] = tested on: Human immunodeficiency virus 1; test: Antiviral activity against X4 tropic Human immunodeficiency virus 1 3B subtype B infected in human TZM-bl cells assessed as reduction in virus-induced cytopathic effect after 48 hrs by luminescence assay; assay type: functional, organism-based; conditions: Human immunodeficiency virus 1, 3B subtype B, TZM-bl, 48 h; read-out: EC50; in short: as §1
[7] = tested on: Human immunodeficiency virus 1; test: Antiviral activity against R5 tropic Human immunodeficiency virus 1 ADA5 subtype B infected in human TZM-bl cells assessed as reduction in virus-induced cytopathic effect after 48 hrs by luminescence assay; assay type: functional, organism-based; conditions: Human immunodeficiency virus 1, ADA5 subtype B, TZM-bl, 48 h; read-out: EC50; in short: as §1
[8] = Cytotoxicity against human TZM-bl cells after 48 hrs by MTT assay; assay type: cell-based
In short: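 TZM-bl cells seeded 1×10^4/well and left overnight at 37 °C, 5% CO2. Medium then replaced with a two-fold dilution series of compound in quadruplicate. […] Mean of three independent assays.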

[9] = Selectivity index, ratio of CC50 for human TZM-bl cells to EC50 for X4 tropic Human immunodeficiency virus 1 3B subtype B; assay type: toxicity, cell-based; conditions: read-out: Ratio CC50/EC50
[10] = Selectivity index, ratio of CC50 for human TZM-bl cells to EC50 for R5 tropic Human immunodeficiency virus 1 ADA5 subtype B; assay type: toxicity, cell-based; conditions: read-out: Ratio CC50/EC50

Row | Compound | inhibition [1] [%] | EC50 [2] [µM] | EC50 [3] [µM] | selectivity ratio [4] | selectivity ratio [5] | EC50 [6] [µM] | EC50 [7] [µM] | CC50 at 48 h [8] [µM] | selectivity ratio [9] | selectivity ratio [10]
1 | COc1cc(OC)nc(N2C(=O)CSC2c2c(F)cccc2F)n1 (stereo not given) | 82.9 | 0.53 | 0.48 | 144 | 161 | 0.25 | 0.31 | 77.5 | 310 | 250
2 | COc1cc(OC)nc(N2C(=O)CSC2c2c(Cl)cccc2Cl)n1 (stereo not given) | 76.8 | 0.2 | 0.12 | 427 | 662 | 0.07 | 0.1 | 85.4 | 1220 | 855
3 | Cc1cc(C)nc(N2C(=O)CSC2c2c(Cl)cccc2[N+](=O)[O-])c1 (stereo not given) | 91.5 | 0.08 | 0.08 | 1690 | 1690 | 0.02 | 0.08 | 139 | 6940 | 1740
4 | N#Cc1ccc(NN2C(=O)CSC2c2c(F)cccc2Cl)cc1 (stereo not given) | 26.3 | 49.6 | 35 | 1.54 | 2.18 | 33.5 | 16.2 | 76.5 | 2.27 | 4.7
5 | O=C1CSC(c2c(Cl)cccc2Cl)N1Nc1ccccn1 (stereo not given) | 97.4 | 1.17 | 1.7 | 127 | 87.6 | 0.99 | 1.85 | 149 | 150 | 80.5
6 | COc1cc(OC)nc(N2C(=O)CSC2c2c(OC)cccc2OC)n1 (stereo not given) | 93.8 | 8.87 | 7.28 | 17.6 | 21.5 | 3.17 | 4.13 | 156 | 49.3 | 37.8
7 | Cc1cc(N2C(=O)CSC2c2c(F)cccc2F)nc(C)c1Br (stereo not given) | 81.8 | 0.5 | 0.77 | 134 | 87.2 | 0.35 | 0.7 | 67.1 | 192 | 95.9
8 | Cc1cc(C)nc(N2C(=O)CSC2c2ccc(C#N)cc2)c1 (stereo not given) | 37.9 | 51.1 | 46.5 | 2.9 | 3.18 | 40.4 | 26.4 | 148 | 3.66 | 5.62
9 | N#Cc1ccc(C2SCC(=O)N2c2ccc(C#N)cn2)cc1 (stereo not given) | 30.4 | 106 | 80.1 | 1.2 | 1.59 | 53.6 | 74.2 | 128 | 2.38 | 1.71
10 | O=C1CSC(c2c(F)cccc2F)N1c1ncnc2[nH]cnc12 (stereo not given) | 70.4 | 56.5 | 38.6 | 0.71 | 1.05 | 36.3 | 27.8 | 40.5 | 1.11 | 1.45
11 | N#Cc1ccc(NN2C(=O)CSC2c2c(Cl)cccc2Cl)cc1 (stereo not given) | 22.2 | 36.9 | 25.7 | 1.76 | 2.54 | 30.3 | 5.42 | 65.3 | 2.14 | 12
12 | N#Cc1ccc(N2C(=O)CSC2c2c(Cl)cccc2Cl)nc1 (stereo not given) | 42 | 7.13 | < 7.13 | 8.4 | 8.4 | 20.5 | 4.62 | 60 | 2.92 | 13
13 | Cc1ccc(S(=O)(=O)NN2C(=O)CSC2c2c(F)cccc2Cl)cc1 (stereo not given) | 56.3 | 72.4 | 81.6 | 1.87 | 1.66 | 63.1 | 64.6 | 136 | 2.15 | 2.1
14 | Cc1ccnc2c1NC(=O)c1cccnc1N2C1CC1 [NEVIRAPINE] | 99.2 | 0.03 | 0.03 | 2060 | 2060 | 0.03 | 0.03 | 76.1 | 2060 | 2060
15 | O=C1CSC(c2c(F)cccc2Cl)N1Nc1ccccn1 (stereo not given) | 97.5 | 4.66 | 5.31 | 32.7 | 28.7 | 2.1 | 3.79 | 153 | 72.7 | 40.2
16 | COc1cccc(OC)c1C1SCC(=O)N1c1cc(C)c(Br)c(C)n1 (stereo not given) | 85.5 | 2.36 | 2.48 | 36.3 | 34.6 | 2.22 | 1.51 | 85.8 | 38.6 | 56.8
17 | COc1cc(OC)nc(N2C(=O)CSC2c2c(Cl)cccc2[N+](=O)[O-])n1 (stereo not given) | 79.4 | 0.27 | 0.22 | 298 | 367 | 0.1 | 0.22 | 80.6 | 806 | 366
18 | O=C1CSC(c2c(F)cccc2F)N1Nc1ccccn1 (stereo not given) | 64.7 | 24.4 | 16.8 | 3.69 | 5.36 | 17.3 | 16.2 | 90.1 | 5.19 | 5.56
